Values after ≈ are worked out from the molar mass of the structure shown. Active and inactive are the calls of the source. The calls are words filed in the database; no cut-off is given here.
Assays:
[1] = Inhibition of LPS stimulated TNF alpha production in Balb/c mouse peritoneal macrophages at 20 uM measured by ELISA plate reader method; type: functional; details: Macrophage
Summary of the method: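 Thioglycollate-elicited peritoneal exudate cells from male Balb/c mice, adherent fraction after overnight plating at 37 °C. Cells stimulated with 100 ng/mL LPS for 24 h with compound at 20 µM. Supernatant TNF-α measured by ELISA. Mean ± SD, n = 3.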

[2] = Inhibition of LPS stimulated TNF alpha production in Balb/c mouse peritoneal macrophages measured by ELISA plate reader method; type: functional; details: Macrophage
[3] = Metabolic stability in mouse liver microsomes assessed as percentage of compound remaining after 30 mins; type: ADME, Microsome; details: read-out: Stabilty
Summary of the method: (§1)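 Phase I stability in liver microsomes from mouse, rat and human. Percent of compound remaining measured 30 min after reaction. Buspirone included as a control metabolized in Phase I.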

[4] = Metabolic stability in rat liver microsomes assessed as percentage of compound remaining after 30 mins; type: ADME, Microsome; details: read-out: Stabilty; summary of the method: as §1
[5] = Metabolic stability in human liver microsomes assessed as percentage of compound remaining after 30 mins; type: ADME, Microsome; details: read-out: Stabilty; summary of the method: as §1
[6] = Dissociation constant, pKa of compound; type: physicochemical
[7] = Kinetic solubility of compound in water; type: physicochemical; details: read-out: Kinetic_solubility
[8] = system: Mus musculus; test: Antiinflammatory activity in orally dosed surgical-induced lymphedema ICR mouse model assessed as reduction in lymphedema volume administered for 7 days before surgery and measured 7 days after surgery relative to control; type: functional; details: time 14 day
Summary of the method: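 Lymphedema induced in the right lower limb of anesthetized male ICR mice by removing the superficial inguinal, popliteal and deep inguinal lymph nodes and a femoral lymphatic vessel, with limited cautery. Oral dosing at 100 mg/kg/day started 7 days before surgery and continued every 2 days afterwards. Limb volume measured by caliper on day 7 by blinded observers and compared with vehicle.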

[9] = Tmax in CD-1 mouse at 1 mg/kg, iv measured upto 1440 mins by LC/MS/MS analysis; type: ADME, organism-based; details: in vivo
Summary of the method: (§2)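 Male CD-1 mice, 5 weeks old, dosed once, either by tail vein at 1 mg/kg or orally at 20 mg/kg or 100 mg/kg. Plasma levels give Cmax, Tmax and AUC. Values are mean ± SD from three mice. A prodrug is quantified through its main metabolite, the parent compound (LOQ <1 ng/mL).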

[10] = Tmax in CD-1 mouse at 20 mg/kg, po measured upto 1440 mins by LC/MS/MS analysis; type: ADME, organism-based; details: in vivo; summary of the method: as §2
[11] = Tmax in CD-1 mouse at 100 mg/kg, po measured upto 1440 mins by LC/MS/MS analysis; type: ADME, organism-based; details: in vivo; summary of the method: as §2
[12] = Cmax in CD-1 mouse at 1 mg/kg, iv measured upto 1440 mins by LC/MS/MS analysis; type: ADME, organism-based; parameters: route intravenous, dose 1 mg/kg, time <=1440; details: in vivo; summary of the method: as §2
[13] = Cmax in CD-1 mouse at 20 mg/kg, po measured upto 1440 mins by LC/MS/MS analysis; type: ADME, organism-based; parameters: route oral, dose 20 mg/kg, time <=1440; details: in vivo; summary of the method: as §2
[14] = Cmax in CD-1 mouse at 100 mg/kg, po measured upto 1440 mins by LC/MS/MS analysis; type: ADME, organism-based; parameters: route oral, dose 100 mg/kg, time <=1440; details: in vivo; summary of the method: as §2
[15] = AUC (0 to infinity) in CD-1 mouse at 1 mg/kg, iv measured upto 1440 mins by LC/MS/MS analysis; type: ADME, organism-based; parameters: route intravenous, dose 1 mg/kg, time <=1440; details: in vivo, 24 h; summary of the method: as §2
[16] = AUC (0 to infinity) in CD-1 mouse at 20 mg/kg, po measured upto 1440 mins by LC/MS/MS analysis; type: ADME, organism-based; parameters: route oral, dose 20 mg/kg, time <=1440; details: in vivo, 24 h; summary of the method: as §2
[17] = AUC (0 to infinity) in CD-1 mouse at 100 mg/kg, po measured upto 1440 mins by LC/MS/MS analysis; type: ADME, organism-based; parameters: route oral, dose 100 mg/kg, time <=1440; details: in vivo; summary of the method: as §2
[18] = system: Mus musculus; test: Antiinflammatory activity in orally dosed surgical-induced lymphedema ICR mouse model assessed as reduction in neutrophil infiltration administered for 7 days before surgery and measured 7 days after surgery; type: functional, organism-based; details: time 14.0 day
Summary of the method: (§3)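 Surgical lymphedema model in male ICR mice with oral pretreatment starting 7 days before surgery. Right hind-limb tissue taken 15–25 mm distal on day 7 post-surgery and H&E-stained to assess dermal tissue and neutrophils. Groups: normal, vehicle, treated.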

[19] = system: Mus musculus; test: Antiinflammatory activity in orally dosed surgical-induced lymphedema ICR mouse model assessed as reduction in dermal layer lymphedema tissue administered for 7 days before surgery and measured 7 days after surgery; type: functional, organism-based; details: time 14.0 day; summary of the method: as §3
[20] = system: Mus musculus; test: Antiinflammatory activity in orally dosed surgical-induced lymphedema ICR mouse model assessed as reduction in TNF-alpha mRNA expression administered 7 days before surgery and measured 7 days after surgery by RT-PCR analysis; type: functional, organism-based; details: time 14.0 day
[21] = system: Mus musculus; test: Antiinflammatory activity in orally dosed surgical-induced lymphedema ICR mouse model assessed as reduction in PPARgamma expression administered 7 days before surgery and measured 7 days after surgery by Western blot analysis; type: functional, organism-based; details: time 14.0 day
[22] = system: Mus musculus; test: Antiinflammatory activity in orally dosed surgical-induced lymphedema ICR mouse model assessed as reduction in PPARgamma expression administered 7 days before surgery and measured 7 days after surgery by immunofluorescence analysis; type: functional, organism-based; details: time 14.0 day
Summary of the method: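 Surgical lymphedema in male ICR mice with oral pretreatment. Limb tissue harvested on day 7 post-surgery. Sections immunostained with anti-mouse PPARγ, Alexa Fluor 488 secondary and DAPI, then examined by fluorescence microscopy.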

[23] = system: Mus musculus; test: Antiinflammatory activity in orally dosed surgical-induced lymphedema ICR mouse model assessed as reduction in Fabp4 administered 7 days before surgery and measured 7 days after surgery by Western blot analysis; type: functional, organism-based; details: time 14.0 day
[24] = system: Mus musculus; test: Antiinflammatory activity in orally dosed surgical-induced lymphedema ICR mouse model assessed as reduction in PPARgamma mRNA expression administered 7 days before surgery and measured 7 days after surgery by RT-PCR analysis; type: functional, organism-based; details: time 14.0 day
[25] = system: Mus musculus; test: Antiinflammatory activity in orally dosed surgical-induced lymphedema ICR mouse model assessed as reduction in Fabp4 mRNA expression administered 7 days before surgery and measured 7 days after surgery by RT-PCR analysis; type: functional, organism-based; details: time 14.0 day
[26] = system: Mus musculus; test: Antiinflammatory activity in orally dosed surgical-induced lymphedema ICR mouse model assessed as reduction in TNF-alpha expression administered 7 days before surgery and measured 7 days after surgery; details: time 14.0 day
[27] = Oral bioavailability in CD-1 mouse at 20 mg/kg measured upto 1440 mins by LC/MS/MS analysis; type: ADME, organism-based; details: in vivo, 24 h
Summary of the method: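 Male CD-1 mice (5 weeks) dosed orally at 20 mg/kg, with a 1 mg/kg tail-vein reference group. Bioavailability calculated as (AUCpo/AUCiv) × 100. Mean ± SD, three mice.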

In the case of `Cc1cc(O)ccc1C(=O)/C=C/c1ccc(O)c(O)c1`, the inhibition at 20 µM [1] is reported as 41% and the IC50 [2] is reported as 48.4 µM.
For `CC(C)Oc1cc(O)ccc1C(=O)/C=C/c1ccc(O)c(O)c1`, the inhibition at 20 µM [1] was 64%.
In the case of `O=C(Oc1cc(O)ccc1C(=O)/C=C/c1ccc(O)c(O)c1)c1ccc(Cl)cc1`, the IC50 [2] is reported as 17.9 µM.
Compound `O=C1CC2(CCCC2)CC(=O)N1CCCCN1CCN(c2ncccn2)CC1` [BUSPIRONE] has a remaining at 0.5 h [3] of 0.0183%, a remaining at 0.5 h [4] of 0.0928% and a remaining at 0.5 h [5] of 4.7%.
With `O=C(/C=C/c1ccc(O)c(O)c1)c1ccc(O)cc1F` the inhibition at 20 µM [1] was 32%.
With `Cc1ccc(C(=O)/C=C/c2ccc(O)c(O)c2)cc1` the inhibition at 20 µM [1] was 61% and the IC50 [2] was 18.6 µM.
For `O=C(/C=C/c1ccc(O)c(O)c1)c1ccc(Cl)cc1`, the inhibition at 20 µM [1] was 62%, the IC50 [2] was 17.3 µM and the remaining at 0.5 h [3] was 7.26%. The remaining at 0.5 h [4] was 21.1%, the remaining at 0.5 h [5] was 38% and the pKa [6] was 9.23. The solubility kinetic [7] was 28 µg/mL (≈ 102 µM) and the “inhibition (INH)” value [8] was 53%.
Work on `CC(=O)Oc1ccc(C(=O)/C=C/c2ccc(OC(C)=O)c(OC(C)=O)c2)c(OC(C)=O)c1` yielded an inhibition at 20 µM [1] of 73% and an IC50 [2] of 12.8 µM.
`O=C(/C=C/c1ccc(O)c(O)c1)c1ccc(O)cc1O` [BUTEIN] gave an inhibition at 20 µM [1] of 20%, an IC50 [2] of 43.3 µM and a remaining at 0.5 h [3] of 9.93%. It also gave a remaining at 0.5 h [4] of 18.1%, a remaining at 0.5 h [5] of 61.6% and a pKa [6] of 7.96. It also gave a solubility kinetic [7] of 21 µg/mL (≈ 77.1 µM), a Tmax [9] of 6 min and a Tmax [10] of 18 min. It also gave a Tmax [11] of 18 min, a Cmax [12] of 41 ng/mL and a Cmax [13] of 43 ng/mL. It also gave a Cmax [14] of 601 ng/mL, an AUC [15] of 6.7 ng·h/mL and an AUC [16] of 21 ng·h/mL. The AUC(0-inf) ([17]; CD-1, mouse) was 251 ng·h/mL, the “inhibition (INH)” value [8] was 52% and the inhibition [18] was “Active”. The inhibition [19] was “Active”, the inhibition [20] was “Active” and the inhibition [21] was “Active”. For the same compound, the inhibition [22] was “Active”, the inhibition [23] was “Active” and the inhibition [24] was “Active”. The inhibition [25] was “Active” and the inhibition [26] was “Active”.
In the case of `O=C(/C=C/c1ccc(F)c(O)c1)c1ccc(O)cc1O`, the inhibition at 20 µM [1] is reported as 22%.
In the case of `COc1ccc(C(=O)Oc2cc(O)ccc2C(=O)/C=C/c2ccc(O)c(O)c2)cc1`, the IC50 [2] is reported as 20.8 µM.
Work on `O=C(Oc1cc(O)ccc1C(=O)/C=C/c1ccc(O)c(O)c1)c1ccccc1` yielded an inhibition at 20 µM [1] of 51%, an IC50 [2] of 14.6 µM and a remaining at 0.5 h [3] of 4%. The remaining at 0.5 h [4] was 7%, the remaining at 0.5 h [5] was 2% and the pKa [6] was 3.38. For the same compound, the solubility kinetic [7] was 136 µg/mL (≈ 361 µM), the Tmax [9] was 12 min and the Tmax [10] was 24 min. For the same compound, the Tmax [11] was 24 min, the Cmax [12] was 110 ng/mL and the Cmax [13] was 83 ng/mL. The Cmax [14] was 1600 ng/mL, the AUC [15] was 163 ng·h/mL and the AUC [16] was 141 ng·h/mL. For the same compound, the AUC ([17]; mouse, 24 h) was 1224 ng·h/mL, the “inhibition (INH)” value [8] was 70% and the inhibition [18] was “Active”. The inhibition [19] was “Active”, the inhibition [20] was “Active” and the inhibition [21] was “Active”. For the same compound, the inhibition [22] was “Active”, the inhibition [23] was “Active” and the F [27] was 4%. For the same compound, the inhibition [24] was “Active”, the inhibition [25] was “Active” and the inhibition [26] was “Active”.
`Cc1ccc(C(=O)Oc2cc(O)ccc2C(=O)/C=C/c2ccc(O)c(O)c2)cc1` showed an IC50 [2] of 18.9 µM.
